Measurements published in ChEMBL document CHEMBL4765239, “Discovery of a Novel Highly Selective Histamine H4 Receptor Antagonist for the Treatment of Atopic Dermatitis” (J Med Chem, 2018).
Values after ≈ are worked out from the molar mass of the structure shown.

What was measured:
[1] = biological target: T1, 5-hydroxytryptamine receptor 3A (Homo sapiens) (UniProt P46098); experiment: Displacement of [3H]BRL 43694 from human recombinant 5-HT3 receptor at 10 uM after 120 mins by scintillation counting analysis relative to control
T1 sequence (whole entry): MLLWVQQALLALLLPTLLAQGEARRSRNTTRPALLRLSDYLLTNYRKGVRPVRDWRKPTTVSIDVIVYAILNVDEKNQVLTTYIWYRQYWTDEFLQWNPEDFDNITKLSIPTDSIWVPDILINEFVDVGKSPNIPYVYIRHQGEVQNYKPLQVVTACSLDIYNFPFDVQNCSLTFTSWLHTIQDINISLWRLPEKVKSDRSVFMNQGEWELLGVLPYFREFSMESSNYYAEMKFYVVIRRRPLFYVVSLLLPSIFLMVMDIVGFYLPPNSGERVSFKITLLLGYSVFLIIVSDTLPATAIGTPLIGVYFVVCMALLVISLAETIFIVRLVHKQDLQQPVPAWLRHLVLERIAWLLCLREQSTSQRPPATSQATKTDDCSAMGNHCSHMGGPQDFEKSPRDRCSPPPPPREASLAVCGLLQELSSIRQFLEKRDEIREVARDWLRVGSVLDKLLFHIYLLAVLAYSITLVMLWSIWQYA

Histamine H3 receptor = Histamine H3 receptor (Homo sapiens, UniProt Q9Y5N1); experiment: Displacement of [3H]-N-alpha-methylhistamine from recombinant human histamine H3 receptor expressed in CHO-K1 cell membranes measured after 30 mins by microbeta scintillation counting method; set-up: species or system Cell membrane
Sequence of Histamine H3 receptor (Q9Y5N1 whole entry): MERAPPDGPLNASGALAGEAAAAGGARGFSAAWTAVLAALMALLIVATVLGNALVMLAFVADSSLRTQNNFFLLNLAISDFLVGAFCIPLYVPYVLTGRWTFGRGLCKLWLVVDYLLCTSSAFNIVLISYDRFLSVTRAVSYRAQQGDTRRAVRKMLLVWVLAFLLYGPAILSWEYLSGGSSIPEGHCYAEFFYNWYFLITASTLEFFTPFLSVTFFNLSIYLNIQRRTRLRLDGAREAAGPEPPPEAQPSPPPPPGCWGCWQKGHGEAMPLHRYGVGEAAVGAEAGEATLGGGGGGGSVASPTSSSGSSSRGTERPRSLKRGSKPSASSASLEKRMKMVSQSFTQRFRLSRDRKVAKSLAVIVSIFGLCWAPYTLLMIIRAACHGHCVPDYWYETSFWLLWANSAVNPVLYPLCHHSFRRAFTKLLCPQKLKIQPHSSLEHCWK
Outline: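 Competitive binding on CHO-K1 membranes expressing human H3R ([3H]Nα-methylhistamine) or mouse H4R ([3H]histamine). Run in 50 mM Tris-HCl pH 7.4 for 30 min at 27 °C, then filtered onto 0.5% PEI-treated glass fiber and washed three times with ice-cold buffer. Bound radioactivity read by liquid scintillation counting.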

[2] = Intrinsic clearance in human liver microsomes at 5 uM incubated upto 30 mins in presence of NADPH by UPLC-UV analysis; type: ADME, Microsome; settings: read-out: CLH
Outline: (§1)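 Test compound at 5 µM incubated with pooled CD-1 mouse or human liver microsomes plus 1 mM NADPH. Remaining compound measured by UPLC-UV at 0, 10, 20 and 30 min. CLint derived from the first-order elimination rate constant, normalized to microsomal protein.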

[3] = Solubility of compound in SGF at pH 1.2 incubated for 2 hrs by UPLC-UV analysis; type: physicochemical
Outline: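 Compound incubated at 37 °C in FaSSIF (pH 6.5) for 0.5 h or in SGF (pH 1.2) for 2 h. Filtered through 0.45 µm, concentration measured by UPLC-UV.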

[4] = Intrinsic clearance in CD1 mouse liver microsomes at 5 uM incubated upto 30 mins in presence of NADPH by UPLC-UV analysis; type: ADME, Microsome; settings: read-out: CLH; outline: as §1
[5] = Solubility of compound in FaSSIF at pH 6.5 incubated for 0.5 hrs by UPLC-UV analysis
Histamine H4 receptor = Histamine H4 receptor (Homo sapiens, UniProt Q9H3N8); experiment: Displacement of [3H]-histamine from recombinant human histamine H4 receptor expressed in CHO-K1 cell membranes measured after 30 mins by microbeta scintillation counting method; set-up: species or system Cell membrane
[6] = Tmax in ICR mouse at 50 mg/kg, po measured upto 24 hrs by LC-MS/MS analysis; type: ADME, organism-based; settings: in vivo
Outline: (§2)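 Female ICR mice, n=3 per group, given test compound orally. Blood sampled at 0.5, 1, 2, 4, 7 and 24 h post dose; plasma levels quantified by LC-MS/MS. Parameters from non-compartmental analysis.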

[7] = AUC (all) in ICR mouse at 50 mg/kg, po measured upto 24 hrs by LC-MS/MS analysis; type: ADME, organism-based; set-up: route oral, dose 50 mg/kg, time <=24; settings: in vivo; outline: as §2
[8] = Cmax in ICR mouse at 50 mg/kg, po measured upto 24 hrs by LC-MS/MS analysis; type: ADME, organism-based; set-up: route oral, dose 50 mg/kg, time <=24; settings: in vivo; outline: as §2
[9] = Lipophilicity, logD of the compound at pH 7.4; type: physicochemical; settings: buffer
[10] = Basicity constant, pKa of the compound; type: physicochemical
[11] = biological target: T2, 5-hydroxytryptamine receptor 3A (Homo sapiens, UniProt P46098); experiment: Displacement of [3H]BRL 43694 from human recombinant 5-HT3 receptor after 120 mins by scintillation counting analysis
T2 sequence (P46098 whole entry): T1 sequence (whole entry)

SMILES | IC50 (Histamine H3 receptor) [µM] | microsomal CLint at 5 µM [2] [µL/min/mg] | solubility at 2 h [3] [µg/mL] | microsomal CLint at 5 µM [4] [µL/min/mg] | solubility at 0.5 h [5] [µg/mL] | IC50 (Histamine H4 receptor) [µM] | further results
CN1CCN(c2nc3ncc(Cl)cc3n3nnnc23)CC1 | 73 |  |  |  |  |  | inhibition ([1]; filed as antagonist): 85%
CN1CCN(c2nc3ncc(C#N)cc3n3cnnc23)CC1 |  | 3.49 | 1740 (≈ 5.92 mM) | 2.8 | 417 (≈ 1.42 mM) |  | 
CN1CCN(C(=O)c2cc3cc(Cl)ccc3[nH]2)CC1 [JNJ-7777120] | > 100 | 6.5 | 1410 (≈ 5.09 mM) | 128 | 378 (≈ 1.36 mM) |  | 
CN1CCN(c2nc3ncccc3n3cnnc23)CC1 |  | 0.61 | > 2000 | 5.36 | > 2000 | 3 | 
CNC1CN(c2nc3ncc(Cl)cc3n3nnnc23)C1 |  |  |  |  |  | 0.053 | inhibition [1]: 18%
CN1CCN(c2nc3ccc(Cl)cc3n3cnnc23)CC1 | 4.4 | 5.83 | > 2000 | 29.1 | 227 (≈ 0.75 mM) |  | Tmax [6]: 40.2 min; IC50 (Histamine H4 receptor; cho-k1): 0.022 µM; AUC at 24 h [7]: 1680 ng·h/mL; Cmax [8]: 676 ng/mL; logD [9]: 2.12
CNC1CN(c2nc3ncc(Cl)cc3c3ncnn23)C1 |  |  |  |  |  | 1.1 | inhibition [1]: 32%
Cc1cnc2nc(N3CCN(C)CC3)c3nncn3c2c1 |  | 5.17 | 2000 (≈ 7.05 mM) | 2.91 | 1900 (≈ 6.72 mM) |  | 
CN1CCN(c2nc3nc(C#N)c(Cl)cc3n3cnnc23)CC1 | 36 | 1.63 |  | 0.69 |  |  | 
CN1CCN(c2nc3ncc(C(F)(F)F)cc3n3cnnc23)CC1 | 43 | 1.31 | > 2000 | 2.05 | 1230 (≈ 3.65 mM) |  | 
CN1CCN(c2nc3cccnc3n3cnnc23)CC1 |  | 8.21 | 1920 (≈ 7.14 mM) | 50.2 | > 2000 | 3 | 
CN1CCN(c2nc3ncc(Cl)cc3c3ncnn23)CC1 | 75 |  |  |  |  |  | inhibition ([1]; filed as antagonist): 96%
Clc1cnc2nc(N3CC4CCCNC4C3)c3nncn3c2c1 (configuration not stated) |  |  |  |  |  | > 10 | 
CN1CCN(c2nc3nc(Cl)c(Cl)cc3n3cnnc23)CC1 |  | 2.55 | 1950 (≈ 5.76 mM) | 5.28 | 163 (≈ 0.482 mM) |  | 
Clc1cnc2nc(N3CCNCC3)c3nncn3c2c1 |  |  |  |  |  |  | pKa [10]: 8.9
CN1CCN(c2cc3ccc(Cl)cc3n3cnnc23)CC1 | > 100 | 0.86 | > 2000 | 8.43 | > 2000 | 6.2 | 
Clc1cnc2nc(N3CCN4CCCC4C3)c3nncn3c2c1 (configuration not stated) | 24 |  |  |  |  | 0.052 | 
CN1CCN(c2nc3ccccc3n3cnnc23)CC1 | > 100 | 11.5 | > 2000 | 73.1 | 1190 (≈ 4.42 mM) | 2.3 | 
Cc1c(Br)cnc2nc(N3CCN(C)CC3)c3nncn3c12 | 24 | 3.84 | 1800 (≈ 4.97 mM) | 7.62 | 583 (≈ 1.61 mM) |  | 
CN1CCN(c2nc3ccc([N+](=O)[O-])cc3n3cnnc23)CC1 | 41 | 2.63 | 1900 (≈ 6.06 mM) | 10.4 | 80.2 (≈ 0.256 mM) | 0.17 | 
Cc1ccc2nc(N3CCN(C)CC3)c3nncn3c2c1 | 15 | 7.51 | > 2000 | 23.3 | 1940 (≈ 6.88 mM) | 0.57 | 
CN1CCN(c2nc3ncc(Br)cc3n3nnnc23)CC1 | 49 |  |  |  |  |  | inhibition ([1]; filed as antagonist): 89%
CCOc1nc2nc(N3CCN(C)CC3)c3nncn3c2cc1Cl |  | 3.28 |  | 3.56 |  | 0.52 | 
CN1CCN(c2nc3nc(OCC(F)(F)F)c(Cl)cc3n3cnnc23)CC1 |  | 5.72 |  | 4.94 |  |  | 

Continued, in another order:

IC50 (Histamine H3 receptor) [µM] | microsomal CLint at 5 µM [2] [µL/min/mg] | solubility at 2 h [3] [µg/mL] | microsomal CLint at 5 µM [4] [µL/min/mg] | solubility at 0.5 h [5] [µg/mL] | IC50 (Histamine H4 receptor) [µM] | SMILES | further results
 |  |  |  |  | 5.2 | NC1CN(c2nc3ncc(Cl)cc3n3cnnc23)C1 | inhibition [1]: 24.5%
 |  |  |  |  | 6.3 | N[C@@H]1CCN(c2nc3ncc(Cl)cc3n3cnnc23)C1 | 
 |  |  |  |  | 4.1 | CN[C@@H]1CCN(c2nc3ncc(Cl)cc3n3cnnc23)C1 | 
11 |  |  |  |  | 2.9 | CN1CCCN(c2nc3ncc(Cl)cc3n3cnnc23)CC1 | 
 |  |  |  |  | 1.2 | CN(C)C1CN(c2nc3ncc(Cl)cc3n3cnnc23)C1 | inhibition ([1]; filed as antagonist): 77.5%
 |  |  |  |  | > 10 | Clc1cnc2nc(N3CCCNCC3)c3nncn3c2c1 | 
 |  |  |  |  | 4.8 | CN(C)[C@@H]1CCN(c2nc3ncc(Cl)cc3n3cnnc23)C1 | 
 | 0.6 | > 2000 | 1.98 | 1240 (≈ 4.1 mM) | 0.077 | CN1CCN(c2nc3ncc(Cl)cc3n3cnnc23)CC1 | inhibition ([1]; filed as antagonist): 100%; Tmax [6]: 30 min; AUC at 24 h [7]: 23600 ng·h/mL; pKa [10]: 9.9; Cmax [8]: 4630 ng/mL; logD [9]: 0.95; IC50 [11]: 0.057 µM
71 | 1.64 | 1930 (≈ 5.54 mM) | 3.13 | 679 (≈ 1.95 mM) |  | CN1CCN(c2nc3ncc(Br)cc3n3cnnc23)CC1 | 
 |  |  |  |  | > 10 | Clc1cnc2nc(N3CCN(C4CC4)CC3)c3nncn3c2c1 | 
 | 2.81 | 1250 (≈ 3.16 mM) | 3.74 | 126 (≈ 0.319 mM) |  | CN1CCN(c2nc3ncc(I)cc3n3cnnc23)CC1 | 
 |  |  |  |  | 0.065 | CNC1CN(c2nc3ncc(Cl)cc3n3cnnc23)C1 | inhibition ([1]; filed as antagonist): 50%
